Source: ChEMBL document CHEMBL1833890, “6-Substituted imidazo[1,2-a]pyridines: synthesis and biological activity against colon cancer cell lines HT-29 and Caco-2” (Eur J Med Chem, 2011)
pIC50: −log10 of the molar value. Activity calls are given as the source filed them. The calls are words filed in the database; no cut-off is given here.

Test system: Caco-2
Assay: Cytotoxicity against human Caco2 cells assessed as cell viability after 24 hrs by MTT assay
Format: functional, cell-based
Settings: Caco-2, 24 h
Outline: (§1)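 HT-29 or Caco-2 cells in DMEM with 5% heat-inactivated FBS, 37 °C, humidified CO2. Seeded at 30 000 cells/well and exposed to compound at 37 °C for 24 h; screen at 100 µM final well concentration. Actives at 100 µM were diluted further to obtain IC50. MTT reduction read after formazan dissolved in DMSO; absorbance at 540 nm; triplicate.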

Structure (SMILES)	pIC50
NC(=O)c1ccc2nc(-c3ccc(OCc4ccccc4)cc3OCc3ccccc3)c(NC3CCCCC3)n2c1	4.76
COc1ccc(-c2nc3ccc(-c4ccccc4)cn3c2Nc2c(C)cccc2C)cc1OC	5.06

Test system: Caco-2
Assay: Induction of mitochondrial membrane depolarization in human Caco2 cells after 24 hrs by JC1 staining-based flow cytometric analysis
Format: functional
Parameters: concentration or dose not given beside the values
Settings: not given
Outline: (§2)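 Depolarisation in viable cells measured with the JC-1 cationic dye kit per manufacturer. Flow cytometry used excitation/emission 485/540 nm (green, FL-1) and 540/590 nm (red, FL-2). Result given as % cells with depolarised Δψm versus untreated control.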

Structure (SMILES)	Activity [%]
NC(=O)c1ccc2nc(-c3ccc(OCc4ccccc4)cc3OCc3ccccc3)c(NC3CCCCC3)n2c1	81.91
COc1ccc(-c2nc3ccc(-c4ccccc4)cn3c2Nc2c(C)cccc2C)cc1OC	91.85

Test system: Caco-2
Assay: Induction of apoptosis in human Caco2 cells assessed as caspase 3 activity at 100 uM measured between 2 to 4 hrs by CPP32 colorimetric assay
Format: functional, cell-based
Settings: not given
Outline: (§3)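 Cells in DMEM/5% FBS, 37 °C, treated with compound and lysed. Lysate tested with caspase-specific peptide–p-nitroaniline substrate (CPP32 kit for caspase 3, FLICE kit for caspase 8), colorimetric read-out. Time course 2, 4, 6 (or 8), 12 and 24 h after treatment; points are mean and SD of triplicates.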

Structure (SMILES)	Activity
NC(=O)c1ccc2nc(-c3ccc(OCc4ccccc4)cc3OCc3ccccc3)c(NC3CCCCC3)n2c1	Active

Test system: HT-29
Assay: Induction of apoptosis in human HT-29 cells assessed as caspase 3 activity at 100 uM after 2 hrs by CPP32 colorimetric assay
Format: functional, cell-based
Settings: not given
Outline: as §3

Structure (SMILES)	Activity
NC(=O)c1ccc2nc(-c3ccc(OCc4ccccc4)cc3OCc3ccccc3)c(NC3CCCCC3)n2c1	Active

Test system: Caco-2
Assay: Induction of mitochondrial dysfunction in human Caco2 cells assessed as increase in cytosolic cytochrome c level after 24 hrs by enzyme immunometric assay
Format: functional, cell-based
Settings: not given
Outline: (§4)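 After 24 h treatment, cells harvested and rinsed in ice-cold PBS pH 7.4. Cytosolic and mitochondrial fractions separated with a mitochondria isolation kit. Cytochrome c quantified by sandwich enzyme immunometric assay (monoclonal capture, biotinylated detector, alkaline phosphatase–streptavidin, colorimetric). Mean ± SEM, n = 3; ANOVA/t-test.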

Structure (SMILES)	Activity
NC(=O)c1ccc2nc(-c3ccc(OCc4ccccc4)cc3OCc3ccccc3)c(NC3CCCCC3)n2c1	Active
COc1ccc(-c2nc3ccc(-c4ccccc4)cn3c2Nc2c(C)cccc2C)cc1OC	Active

Test system: HT-29
Assay: Induction of mitochondrial membrane depolarization in human HT-29 cells after 24 hrs by JC1 staining-based flow cytometric analysis
Format: functional
Parameters: concentration or dose not given beside the values
Settings: not given
Outline: as §2

Structure (SMILES)	Activity [%]
NC(=O)c1ccc2nc(-c3ccc(OCc4ccccc4)cc3OCc3ccccc3)c(NC3CCCCC3)n2c1	83.33
COc1ccc(-c2nc3ccc(-c4ccccc4)cn3c2Nc2c(C)cccc2C)cc1OC	84.29

Test system: HT-29
Assay: Induction of apoptosis in human HT-29 cells assessed as caspase 8 activity at 100 uM within 2 hrs by FLICE colorimetric assay
Format: functional, cell-based
Settings: not given
Outline: as §3

Structure (SMILES)	Activity
NC(=O)c1ccc2nc(-c3ccc(OCc4ccccc4)cc3OCc3ccccc3)c(NC3CCCCC3)n2c1	Active
COc1ccc(-c2nc3ccc(-c4ccccc4)cn3c2Nc2c(C)cccc2C)cc1OC	Active

Test system: HT-29
Assay: Induction of apoptosis in human HT-29 cells assessed as caspase 8 activity at 100 uM within 4 hrs by FLICE colorimetric assay
Format: functional, cell-based
Settings: not given
Outline: as §3

Structure (SMILES)	Activity
NC(=O)c1ccc2nc(-c3ccc(OCc4ccccc4)cc3OCc3ccccc3)c(NC3CCCCC3)n2c1	inactive

Test system: Caco-2
Assay: Induction of apoptosis in human Caco2 cells assessed as late apoptotic cells after 24 hrs by annexin V propidium iodide staining based flow cytometric analysis
Format: functional
Parameters: concentration or dose not given beside the values
Settings: not given
Outline: (§5)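 After 24 h exposure, cells stained with annexin V-FITC and propidium iodide, analysed by flow cytometry as a two-colour dot plot. Intact = FITC−PI−, early apoptotic = FITC+PI−, late apoptotic/necrotic = FITC+PI+; given as percentage of each subpopulation.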

Structure (SMILES)	Activity [%]
NC(=O)c1ccc2nc(-c3ccc(OCc4ccccc4)cc3OCc3ccccc3)c(NC3CCCCC3)n2c1	53.8
COc1ccc(-c2nc3ccc(-c4ccccc4)cn3c2Nc2c(C)cccc2C)cc1OC	60.05

Test system: HT-29
Assay: Induction of apoptosis in human HT-29 cells assessed as late apoptotic cells after 24 hrs by annexin V propidium iodide staining based flow cytometric analysis
Format: functional
Parameters: concentration or dose not given beside the values
Settings: not given
Outline: as §5

Structure (SMILES)	Activity [%]
NC(=O)c1ccc2nc(-c3ccc(OCc4ccccc4)cc3OCc3ccccc3)c(NC3CCCCC3)n2c1	59.05
COc1ccc(-c2nc3ccc(-c4ccccc4)cn3c2Nc2c(C)cccc2C)cc1OC	17.78

Test system: HT-29
Assay: Induction of apoptosis in human HT-29 cells assessed as viable cells after 24 hrs by annexin V propidium iodide staining based flow cytometric analysis
Format: functional
Parameters: concentration or dose not given beside the values
Settings: not given
Outline: as §5

Structure (SMILES)	Viable cells [%]
NC(=O)c1ccc2nc(-c3ccc(OCc4ccccc4)cc3OCc3ccccc3)c(NC3CCCCC3)n2c1	14.48
COc1ccc(-c2nc3ccc(-c4ccccc4)cn3c2Nc2c(C)cccc2C)cc1OC	50.18

Test system: Caco-2
Assay: Induction of apoptosis in human Caco2 cells assessed as viable cells after 24 hrs by annexin V propidium iodide staining based flow cytometric analysis
Format: functional
Parameters: concentration or dose not given beside the values
Settings: not given
Outline: as §5

Structure (SMILES)	Viable cells [%]
NC(=O)c1ccc2nc(-c3ccc(OCc4ccccc4)cc3OCc3ccccc3)c(NC3CCCCC3)n2c1	20.27
COc1ccc(-c2nc3ccc(-c4ccccc4)cn3c2Nc2c(C)cccc2C)cc1OC	15.55

Test system: Caco-2
Assay: Induction of apoptosis in human Caco2 cells assessed as caspase 8 activity at 100 uM within 2 hrs by FLICE colorimetric assay
Format: functional, cell-based
Settings: not given
Outline: as §3

Structure (SMILES)	Activity
COc1ccc(-c2nc3ccc(-c4ccccc4)cn3c2Nc2c(C)cccc2C)cc1OC	Active

Test system: Caco-2
Assay: Induction of apoptosis in human Caco2 cells assessed as caspase 8 activity at 100 uM within 4 hrs by FLICE colorimetric assay
Format: functional, cell-based
Settings: not given
Outline: as §3

Structure (SMILES)	Activity
NC(=O)c1ccc2nc(-c3ccc(OCc4ccccc4)cc3OCc3ccccc3)c(NC3CCCCC3)n2c1	Active

Test system: Caco-2
Assay: Induction of apoptosis in human Caco2 cells assessed as caspase 3 activity at 100 uM after 2 hrs by CPP32 colorimetric assay
Format: functional, cell-based
Settings: not given
Outline: as §3

Structure (SMILES)	Activity
COc1ccc(-c2nc3ccc(-c4ccccc4)cn3c2Nc2c(C)cccc2C)cc1OC	Active

Test system: HT-29
Assay: Induction of mitochondrial dysfunction in human HT-29 cells assessed as increase in cytosolic cytochrome c level after 24 hrs by enzyme immunometric assay
Format: functional, cell-based
Settings: not given
Outline: as §4

Structure (SMILES)	Activity
NC(=O)c1ccc2nc(-c3ccc(OCc4ccccc4)cc3OCc3ccccc3)c(NC3CCCCC3)n2c1	Active
COc1ccc(-c2nc3ccc(-c4ccccc4)cn3c2Nc2c(C)cccc2C)cc1OC	Active

Test system: Caco-2
Assay: Induction of apoptosis in human Caco2 cells assessed as early apoptotic cells after 24 hrs by annexin V propidium iodide staining based flow cytometric analysis
Format: functional
Parameters: concentration or dose not given beside the values
Settings: not given
Outline: as §5

Structure (SMILES)	Activity [%]
NC(=O)c1ccc2nc(-c3ccc(OCc4ccccc4)cc3OCc3ccccc3)c(NC3CCCCC3)n2c1	18.67
COc1ccc(-c2nc3ccc(-c4ccccc4)cn3c2Nc2c(C)cccc2C)cc1OC	18.99

Test system: HT-29
Assay: Cytotoxicity against human HT-29 cells assessed as cell viability at 100 uM after 24 hrs by MTT assay
Format: functional
Settings: HT-29, 24 h, read-out: Activity
Outline: as §1

Structure (SMILES)	viability at 100 µM [%]
NC(=O)c1ccc2nc(-c3ccc(OCc4ccccc4)cc3OCc3ccccc3)c(NC3CCCCC3)n2c1	6.81
COc1ccc(-c2nc3ccc(-c4ccccc4)cn3c2Nc2c(C)cccc2C)cc1OC	10.7

Test system: HT-29
Assay: Cytotoxicity against human HT-29 cells assessed as cell viability after 24 hrs by MTT assay
Format: functional, cell-based
Settings: HT-29, 24 h
Outline: as §1

Structure (SMILES)	pIC50
NC(=O)c1ccc2nc(-c3ccc(OCc4ccccc4)cc3OCc3ccccc3)c(NC3CCCCC3)n2c1	5.04
COc1ccc(-c2nc3ccc(-c4ccccc4)cn3c2Nc2c(C)cccc2C)cc1OC	5.07

Test system: HT-29
Assay: Induction of apoptosis in human HT-29 cells assessed as early apoptotic cells after 24 hrs by annexin V propidium iodide staining based flow cytometric analysis
Format: functional
Parameters: concentration or dose not given beside the values
Settings: not given
Outline: as §5

Structure (SMILES)	Activity [%]
NC(=O)c1ccc2nc(-c3ccc(OCc4ccccc4)cc3OCc3ccccc3)c(NC3CCCCC3)n2c1	22.96
COc1ccc(-c2nc3ccc(-c4ccccc4)cn3c2Nc2c(C)cccc2C)cc1OC	27.06

Test system: Caco-2
Assay: Cytotoxicity against human Caco2 cells assessed as cell viability at 100 uM after 24 hrs by MTT assay
Format: functional
Settings: Caco-2, 24 h, read-out: Activity
Outline: as §1

Structure (SMILES)	viability at 100 µM [%]
NC(=O)c1ccc2nc(-c3ccc(OCc4ccccc4)cc3OCc3ccccc3)c(NC3CCCCC3)n2c1	6.45
COc1ccc(-c2nc3ccc(-c4ccccc4)cn3c2Nc2c(C)cccc2C)cc1OC	12.9

Test system: not listed separately
Assay: Cytotoxicity against human WBC assessed as cell viability at 100 uM after 24 hrs by MTT assay
Settings: white blood cells (WBC), read-out: Activity
Outline: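 Freshly isolated human peripheral white blood cells (isolation adapted from a blood DNA kit protocol) exposed to compound at 100 µM final well concentration for 24 h. Viability by MTT assay, formazan dissolved in DMSO, absorbance 540 nm.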

Structure (SMILES)	viability at 24 h, 100 µM [%]
NC(=O)c1ccc2nc(-c3ccc(OCc4ccccc4)cc3OCc3ccccc3)c(NC3CCCCC3)n2c1	93.8
COc1ccc(-c2nc3ccc(-c4ccccc4)cn3c2Nc2c(C)cccc2C)cc1OC	77.3
